Test [1] deals with T1, Coagulation factor XIII B chain (Homo sapiens) (UniProt P05160).
T1 sequence (whole entry): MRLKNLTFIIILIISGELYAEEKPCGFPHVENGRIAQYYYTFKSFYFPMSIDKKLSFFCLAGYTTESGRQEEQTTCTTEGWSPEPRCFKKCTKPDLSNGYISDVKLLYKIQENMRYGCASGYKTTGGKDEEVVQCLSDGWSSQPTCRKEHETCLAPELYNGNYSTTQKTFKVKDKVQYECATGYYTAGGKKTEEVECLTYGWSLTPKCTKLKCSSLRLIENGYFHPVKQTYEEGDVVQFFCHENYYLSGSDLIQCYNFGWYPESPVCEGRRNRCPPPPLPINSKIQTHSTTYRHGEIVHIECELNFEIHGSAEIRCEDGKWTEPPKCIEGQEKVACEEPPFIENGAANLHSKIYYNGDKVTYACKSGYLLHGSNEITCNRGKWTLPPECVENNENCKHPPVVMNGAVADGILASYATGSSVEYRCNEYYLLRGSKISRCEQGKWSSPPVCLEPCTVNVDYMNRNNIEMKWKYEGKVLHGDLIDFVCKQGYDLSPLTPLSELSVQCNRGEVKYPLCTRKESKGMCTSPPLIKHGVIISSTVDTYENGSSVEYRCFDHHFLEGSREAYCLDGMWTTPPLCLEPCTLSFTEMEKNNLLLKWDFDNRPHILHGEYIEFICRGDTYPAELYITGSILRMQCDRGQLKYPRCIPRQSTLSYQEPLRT
Briefly: Binding affinity to nonactivated recombinant F13B subunit (unknown origin) by microscale thermophoresis method. Summed up:
(§1)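 Carboxyfluorescein-labeled peptide (2 μM solution, before mixing) in 50 mM Tris-HCl pH 7.5, 0.9% w/v NaCl, with Tween-20 to 0.1% final. Mixed with an equal volume of protein (FXIIIa, FXIII-A or FXIII-B) in the same buffer, 15 concentrations spanning 3.1 μM to 0.1 nM. After 20 min incubation, the mixture was loaded into glass capillaries and thermophoresis read three times per capillary.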
(MST reads how a fluorescent partner responds to local heating, with and without ligand.)

Test [2] deals with T2, Coagulation factor XIII A chain (Homo sapiens) (UniProt P00488).
T2 sequence (whole entry): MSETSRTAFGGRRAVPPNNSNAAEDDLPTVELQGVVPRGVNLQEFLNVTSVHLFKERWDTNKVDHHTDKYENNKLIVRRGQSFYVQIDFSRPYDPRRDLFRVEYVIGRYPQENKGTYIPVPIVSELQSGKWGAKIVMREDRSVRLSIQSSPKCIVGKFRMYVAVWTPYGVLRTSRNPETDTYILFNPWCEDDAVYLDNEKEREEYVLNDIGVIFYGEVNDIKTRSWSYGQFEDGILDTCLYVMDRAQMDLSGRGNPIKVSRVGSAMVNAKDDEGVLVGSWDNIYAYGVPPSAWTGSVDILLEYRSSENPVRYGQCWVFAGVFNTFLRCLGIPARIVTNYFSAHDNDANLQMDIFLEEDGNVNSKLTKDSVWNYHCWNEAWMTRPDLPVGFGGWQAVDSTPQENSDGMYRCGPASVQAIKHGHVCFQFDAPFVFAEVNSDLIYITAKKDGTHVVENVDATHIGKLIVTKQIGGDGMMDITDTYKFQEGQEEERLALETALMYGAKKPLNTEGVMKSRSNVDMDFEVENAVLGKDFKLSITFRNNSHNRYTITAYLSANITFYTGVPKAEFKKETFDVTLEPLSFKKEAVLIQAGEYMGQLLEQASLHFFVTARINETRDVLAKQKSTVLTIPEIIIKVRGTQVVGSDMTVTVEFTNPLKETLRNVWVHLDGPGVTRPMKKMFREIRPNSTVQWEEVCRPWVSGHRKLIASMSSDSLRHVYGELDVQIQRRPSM
Briefly: Inhibition of recombinant F13a (unknown origin) using H-Tyr-Glu(pNA)-Val-Lys-Val-Ile-Gly-NH2 as substrate by chromogenic assay.

The target in test [3] is T2, Coagulation factor XIII A chain (Homo sapiens). The test is described as follows: Binding affinity to nonactivated recombinant F13A subunit (unknown origin) by microscale thermophoresis method. The procedure, abridged: as §1
Test [4] addresses T3, Protein-glutamine gamma-glutamyltransferase (Homo sapiens) (UniProt P21980).
T3 sequence (whole entry): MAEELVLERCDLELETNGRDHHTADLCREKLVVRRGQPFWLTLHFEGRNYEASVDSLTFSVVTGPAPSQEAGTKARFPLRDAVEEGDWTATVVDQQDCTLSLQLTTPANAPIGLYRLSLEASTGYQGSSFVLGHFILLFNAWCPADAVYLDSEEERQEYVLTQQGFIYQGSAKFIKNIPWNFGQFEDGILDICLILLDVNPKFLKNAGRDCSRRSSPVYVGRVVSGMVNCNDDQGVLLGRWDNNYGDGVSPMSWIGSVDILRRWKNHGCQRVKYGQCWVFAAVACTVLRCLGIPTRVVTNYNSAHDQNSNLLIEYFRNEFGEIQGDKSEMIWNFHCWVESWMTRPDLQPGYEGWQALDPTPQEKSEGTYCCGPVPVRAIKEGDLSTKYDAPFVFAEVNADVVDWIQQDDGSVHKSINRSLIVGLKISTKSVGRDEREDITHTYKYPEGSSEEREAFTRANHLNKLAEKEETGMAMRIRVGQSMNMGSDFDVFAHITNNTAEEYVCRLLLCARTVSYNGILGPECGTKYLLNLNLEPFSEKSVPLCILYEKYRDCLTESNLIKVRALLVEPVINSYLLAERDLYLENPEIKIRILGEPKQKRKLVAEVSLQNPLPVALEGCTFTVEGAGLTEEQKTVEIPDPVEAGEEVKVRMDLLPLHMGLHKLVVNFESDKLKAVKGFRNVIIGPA
The test is described as follows: Inhibition of human TGase-2 using fluorogenic FRET substrate at 10 uM.

Calls of active or inactive are those of the source. The calls are words filed in the database; no cut-off is given here. Residues, ends and D or L forms follow the SMILES beside them.

The inhibition is how much of the control response was suppressed.

On to `CC[C@H](C)[C@H](NC(=O)CNC(=O)[C@H](CCC(N)=O)NC(=O)[C@H](Cc1cnc[nH]1)NC(=O)[C@H](Cc1c[nH]c2ccccc12)NC(=O)[C@H](CCC(=O)O)NC(=O)[C@H](CCCCN)NC(=O)[C@H](CS)NC(=O)[C@@H]1CCCN1C(=O)[C@H](CC(C)C)NC(=O)[C@H](CC(C)C)NC(=O)[C@@H](N)CCCCN)C(=O)N1CCC[C@H]1C(=O)N[C@@H](CC(N)=O)C(=O)N1CCC[C@H]1C(=O)N[C@@H](CCCNC(=N)N)C(=O)N[C@@H](CS)C(=O)N[C@@H](Cc1c[nH]c2ccccc12)C(=O)N[C@@H](CS)C(=O)NCC(=O)N[C@@H](C)C(=O)N[C@@H](CC(=O)O)C(=O)N[C@@H](CC(C)C)C(=O)N[C@@H](CCC(=O)O)C(=O)N[C@@H](CS)C(=O)N[C@@H](C)C(=O)N[C@@H](CCC(N)=O)C(=O)N[C@@H](CC(=O)O)C(=O)N[C@@H](CCC(N)=O)C(=O)N[C@@H](Cc1ccc(O)cc1)C(=O)N[C@@H](CS)C(=O)N[C@@H](C)C(=O)N[C@@H](Cc1ccccc1)C(=O)N[C@H](C(=O)N1CCC[C@H]1C(=O)N[C@@H](CCC(N)=O)C(=O)N[C@@H](CS)C(=O)O)[C@@H](C)CC` (H-KLLPCKEWHQGIPNPRCWCGADLECAQDQYCAFIPQC-OH), for which the outcome in test [1] and in test [3] was inactive. In addition, the inhibition entry in test [2] is “inactive”. In addition, the inhibition in test [4] is under 10%.

(Values after ChEMBL document CHEMBL3351848, “Novel insights into structure and function of factor XIIIa-inhibitor tridegin” (J Med Chem, 2014).)
